ChEMBL document CHEMBL1143430, “Synthesis and free radical scavenging activity of some new spiropyranocoumarins” (Bioorg Med Chem Lett, 2008)

How the values were obtained:
[1] = test system: Radical scavenging activity; assay: Antioxidant activity assessed as DPPH free radical scavenging activity after 20 mins; format: functional
Summary of the method: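 Test compound at 5–200 μM mixed with an equal volume of 200 μM DPPH in ethanol, incubated 20 min at room temperature; absorbance read at 517 nm (also at 30, 45 and 60 min). IC50 = concentration giving 50% inhibition of 200 μM DPPH, from linear regression over at least five concentrations in triplicate; mean ± SD of at least three experiments.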

[2] = Antioxidant activity assessed as inhibition of xanthine-xanthine oxidase generated superoxide anion radical production at 0.5 mM; format: functional
Summary of the method: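 Superoxide generated enzymically by xanthine oxidase (0.07 U ml⁻¹, added to start the reaction) with 200 μM xanthine and 600 μM NBT in 0.1 phosphate buffer, pH 7.4. Read-out was the NBT reduction product.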

Row | Compound | IC50 [1] | inhibition [2]
1 | O=c1cc(O)c2ccccc2o1 [4-HYDROXYCOUMARINS] | 124 µM | 19.4%
2 | O=c1cc(O)c2ccc3c(c2o1)[C@@H](O)[C@@H](O)C1(O3)C2CC3CC(C2)CC1C3 (some centres not stated) | 166 µM | 48.3%
3 | O=c1cc(O)c2ccc3c(c2o1)C=CC1(O3)C2CC3CC(C2)CC1C3 (configuration not stated) | 130 µM | 37.3%
4 | O=c1ccc2ccc(O)cc2o1 [UMBELLIFERONE] | > 400 µM | 32.6%
5 | O=c1cc(O)c2ccc3c(c2o1)C=CC1(CCCCCC1)O3 | 202 µM | < 10%
6 | O=c1cc(O)c2ccc3c(c2o1)C=CC1(CCCC1)O3 | 182 µM | < 10%
7 | Oc1ncnc2[nH]ncc12 | – | 42.3%
8 | Cc1cc(C(C)(C)C)c(O)c(C(C)(C)C)c1 [BUTYLATED HYDROXYTOLUENE] | 83.8 µM | –

The next lines start with results.

Row | IC50 [1] | Compound | inhibition [2]
9 | 201 µM | O=c1cc(O)c2ccc3c(c2o1)C=CC1(CCCCC1)O3 | < 10%
10 | 97.8 µM | O=c1cc(O)c2ccc3c(c2o1)[C@@H](O)[C@@H](O)C1(CCCC1)O3 | 63.5%
11 | 158 µM | O=c1cc(O)c2ccc3c(c2o1)[C@@H](O)[C@@H](O)C1(CCCCCC1)O3 | 35.8%
12 | 161 µM | O=c1cc(O)c2ccc3c(c2o1)[C@@H](O)[C@@H](O)C1(CCCCC1)O3 | 51.7%
